The values below come from ChEMBL document CHEMBL3808288, “Identification and in Vivo Evaluation of Liver X Receptor β-Selective Agonists for the Potential Treatment of Alzheimer's Disease” (J Med Chem, 2016).

Data set [1] is described as follows: Protein binding in rhesus monkey plasma. It is filed as ADME, cell-free, Macaca mulatta. Conditions: read-out: PPB (converted).
In data set [2] the target is T1, Oxysterols receptor LXR-alpha (Homo sapiens) (UniProt Q13133).
T1 sequence (whole entry): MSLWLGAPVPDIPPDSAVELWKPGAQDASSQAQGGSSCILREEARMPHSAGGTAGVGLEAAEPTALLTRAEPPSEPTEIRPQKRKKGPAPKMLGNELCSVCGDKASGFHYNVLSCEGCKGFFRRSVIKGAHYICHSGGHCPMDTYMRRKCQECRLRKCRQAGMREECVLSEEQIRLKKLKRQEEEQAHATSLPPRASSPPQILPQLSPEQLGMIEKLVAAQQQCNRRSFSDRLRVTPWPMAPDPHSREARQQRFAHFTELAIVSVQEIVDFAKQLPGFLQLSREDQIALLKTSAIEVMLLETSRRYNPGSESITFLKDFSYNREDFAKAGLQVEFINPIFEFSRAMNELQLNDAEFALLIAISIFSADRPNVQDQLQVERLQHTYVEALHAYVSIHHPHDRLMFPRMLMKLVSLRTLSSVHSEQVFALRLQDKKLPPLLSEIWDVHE
The data set is described as follows: (§1) Partial agonist activity at GST-tagged LXRalpha-LBD (unknown origin) by LanthaScreen TR-FRET liver X receptor coactivator assay. The method, boiled down:
(§2)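 Cofactor recruitment assay using the ligand binding domains of LXRβ or LXRα. The read-out was EC50 and Emax, with Emax relative to a full agonist control.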

Data set [3] has as its target T2, Oxysterols receptor LXR-alpha (Homo sapiens, UniProt Q13133).
T2 sequence (Q13133 whole entry): T1 sequence (whole entry)
Described as §1. The method, boiled down:
as §2

The target in data set [4] is T1, Oxysterols receptor LXR-alpha (Homo sapiens). The data set is described as follows: (§3) Partial agonist activity at LXRalpha (unknown origin) expressed in human HepG2 cells co-expressing ABCA1 promoter measured after 48 hrs by cell-based transactivation assay. The essentials:
(§4)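 Cell-based transactivation assay using endogenous LXRβ or LXRα. The read-out was EC50 and Emax, with Emax expressed relative to a full agonist control set at 100%.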

Data set [5] deals with T2, Oxysterols receptor LXR-alpha. The data set is described as §3. The essentials:
as §4

Data set [6] is described as follows: Apparent permeability of compound in MDCK cells. It is filed as ADME, cell-based, Canis lupus familiaris. Conditions: dog.
Data set [7] is described as follows: Solubility of the compound at pH 2. It is filed as physicochemical. Conditions: buffer.
The nature of data set [8]: Ratio of drug uptake in brain to plasma in rat. It is filed as ADME, cell-free. Conditions: brain and plasma, read-out: BPR.
The nature of data set [9]: Volume of distribution at steady state in rat. The format is ADME, organism-based. Conditions: in vivo, read-out: Vdss.
Data set [10] in a line: Oral bioavailability in rat. The format is ADME, organism-based. Conditions: in vivo.
Data set [11] concerns Rattus norvegicus. Kind of data set: Increase in apoE level in CSF of Wistar Han rat at 100 mg/kg, sc dosed for 4 days by western blotting method. The format is functional, organism-based. The method, boiled down: (§5)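 Rats were dosed subcutaneously for 4 days, and apoE and Aβ were then measured in CSF.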
A general note: In western blotting, separated proteins are transferred to a membrane and probed.

The test system of data set [12] is Rattus norvegicus. Kind of data set: Increase in amyloid beta level in CSF of Wistar Han rat at 100 mg/kg, sc dosed for 4 days by western blotting method. The format is functional, organism-based. The method, boiled down: as §5
In data set [13] the test system is Mus musculus. Kind of data set: Activation of LXR in Tg2576 transgenic mouse assessed increase in soluble apoE level in brain at 50 mg/kg, sc dosed for 3 weeks. The format is functional, organism-based. The essentials:
(§6)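 12-month-old Tg2576 mice were dosed subcutaneously for three weeks. Brain was assayed for ABCA1 protein, soluble apoE and DEA-soluble Aβ, and plasma and liver were assayed for triglycerides. Groups were compared with vehicle by ANOVA.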

The subject of data set [14] is Mus musculus. The data set is described as follows: Toxicity in Tg2576 transgenic mouse assessed as change in plasma triglyceride level at 50 mg/kg, sc dosed for 3 weeks. It is filed as organism-based. Conditions: in vivo, 504 h. The essentials: as §6
Data set [15] concerns Mus musculus. The data set is described as follows: Reversal of hyperlocomotary behavior in Tg2576 transgenic mouse at 50 mg/kg, sc dosed for 16 days by open field test. The format is functional, organism-based. The essentials: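 Mice from the three-week subcutaneous study were tested in the open field for locomotor activity after 16 days of dosing. Wild-type mice were included for comparison.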

The test system of the next data set is Rhesus monkey. The data set is described as follows: Upregulation of CETP in rhesus monkey at 20 mg/kg, po qd for 2 weeks relative to control. It is filed as ADME, organism-based. Conditions: Macaca mulatta, 336 h, read-out: FC.

In brackets after ≈: the same amount, converted by molar mass. Activity calls are given as the source filed them. The rule behind the calls is not given here.

The term Emax denotes the size of the effect at its maximum, as opposed to the concentration needed. As usually defined, the EC50 is the concentration needed to bring the measured effect to its halfway point. By Papp is commonly meant the rate of passage across a membrane or cell layer, normalised by area and donor concentration. For orientation: solubility means how much of the substance goes into solution per volume. The bioavailability is the share of a dose that reaches the circulation, judged against a reference dose that is usually intravenous. With `CC(C)[C@@](O)(C(=O)N1CCC(C2CCN(c3ccc(C(=O)N(C)C)c(Cl)c3)CC2)CC1)C(F)(F)F`, the fraction unbound in data set [1] was 0.007. Further, the Emax in [2] turned out to be 49%; in data set [4], 31%. Further, the results for the EC50 in data set [3] and in data set [5] were 1900 nM and 830 nM, respectively. In addition, the Papp in data set [6] is 24 ×10⁻⁶ cm/s. The compound further yielded a solubility in [7] of 205 µM (≈ 106 µg/mL). In addition, the Kp in [8] is 0.62. Also, the Vd in data set [9] worked out at 8.8 L/kg. Moreover, the bioavailability in [10] was 71%. The outcome in the data set on Rattus norvegicus [11], in the data set with Rattus norvegicus [12], in the data set with Mus musculus [13] and in the data set on Mus musculus [15] was Active. The Activity entry in the data set on Mus musculus [14] is given as “Non-toxic”. For the same compound, the fold induction at 20 mg/kg with Rhesus monkey amounted to 2.8.
